# Test results published in PubChem BioAssay AID1800 (The Scripps Research Institute Molecular Screening Center, 2009).
# The whole screen tested about 290,000 compounds, of which about 1,600 (0.55%) were called active. Only a selection was taken, and actives are over-represented in it overall. Values without a mark were called inactive.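 Rule for the calls: active = inhibition above the mean of all tested compounds plus 3 SD, set per campaign (cut at about 35% in these data); inactive = the rest.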
# System: Hepatitis C virus NS3 helicase
# Assay: inhibitors of HCV NS3 helicase, primary screen, biochemical, Cy5 molecular beacon fluorescence (AID 1800)
# Settings: NS3 helicase DNA unwinding, at 10.9 µM, stronger effect = higher value
# How it was run: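 System: NS3 helicase fragment of HCV / Schedule: 1 h at 25 °C / Control set: DMSO alone as 0% and 110 µM thioflavine S as 100% / Reagent: Cy5/quencher beacon DNA duplex and ATP to start / Technique: Cy5 fluorescence / Replication: singlicate / Evaluation: % inhibition of end-to-start signal ratio versus controls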
row,SMILES,inhibition
1,O=C(CSCc1ccccc1)Nc1ccccc1,-0.15%
2,Cc1cc(NC(=O)CSc2nnc(Nc3ccccc3F)s2)no1,-0.95%
3,Clc1ccccc1CSc1nnc(-c2ccco2)c(-c2ccco2)n1,53.8% (active)
4,CCOC(=O)c1c(N)nn(C(=O)c2ccccc2)c1-c1ccccc1,-7.63%
5,Cc1cc(C(=O)COC(=O)CNC(=O)c2ccc(F)cc2)c(C)n1Cc1ccco1,10%
6,Cc1ccc(S(=O)(=O)NCC(=O)N(CC(=O)NCC2CCCO2)c2cccc(F)c2)cc1 (stereo unspecified),-2.87%
7,CC(=O)N(C)c1ccc(NC(=O)C(F)(F)F)cc1,-2.62%
8,COc1ccc(/C=C(/NC(=O)c2ccco2)C(=O)Nc2ccc(C(C)=O)cc2)cc1,2.61%
9,CN1C/C(=C/c2cccs2)C(=O)/C(=C\c2cccs2)C1,9.92%
10,CC(=O)C1=C(O)C(=O)N(c2ccc(Br)cc2)C1c1ccc([N+](=O)[O-])cc1 (stereo unspecified),36% (active)
11,COc1ccc(C(=O)C2CCCN(C(=O)c3ccc(OC)o3)C2)c(C)c1 (stereo unspecified),-2.85%
12,Cc1ccc(/C=C/C(=O)Nc2ccc([N+](=O)[O-])c(NC(=O)/C=C/c3ccc(C)o3)c2)o1,46.7% (active)
13,CCOC(=O)c1c(-c2ccccc2)oc2cc(Br)c(O)cc12,-8.03%
14,COc1ccccc1C1/C(=C(/O)c2ccc(OC(C)C)cc2)C(=O)C(=O)N1c1cc(C)on1 (stereo unspecified),43.1% (active)
15,Cc1cc(/C=C2/C(=N)N3C(=NC2=O)SN=C3S(C)(=O)=O)c(C)n1-c1ccccc1,20%
16,CN1CCN(C(=O)c2cnn(-c3ccccc3)c2NC(=O)c2ccc([N+](=O)[O-])cc2)CC1,5.97%
17,COc1ccc(S(=O)(=O)NCC(=O)NC2CC2)cc1OC,22.6%
18,CC(=O)Nc1ccc(Nc2c3ccccc3nc3ccccc23)cc1,38.4% (active)
19,COc1ccc(C2=NN(C(C)=O)C(c3ccccc3)C2)cc1 (stereo unspecified),-3.52%

row,SMILES,inhibition
1,O=C(c1ccc(F)cc1)n1c(=S)nc2ccccn21,12%
2,Cc1cccc(NC(=O)CCn2c(=O)oc3ccccc32)c1,-6.84%
3,NC(=O)c1sc2nc3c(c(-c4ccccc4)c2c1N)CCC3,1.99%
4,Cc1ccc(C)c(S(=O)(=O)N2CCCOC2CNC(=O)C(=O)NC2CCCCC2)c1 (stereo unspecified),8.68%
5,O=C(Nc1ccc(N2CCOCC2)cc1)c1ccc(-c2ccccc2[N+](=O)[O-])o1,-10.2%
6,COc1ccc(C(=O)CC(=O)C(=O)Nc2cc([N+](=O)[O-])ccc2OC)cc1,12.6%
7,CC(=O)Oc1cccc(N2C(=O)C3CC=C(Cl)CC3C2=O)c1 (stereo unspecified),6.02%
8,Cc1cccc(N2CCN(C(=O)CCS(=O)(=O)c3ccc4c(c3)NC(=O)C(C)S4)CC2)c1C (stereo unspecified),-0.36%
9,COc1ccc(/C=C2\SC(=S)N(CCC(=O)Nc3ccccn3)C2=O)cc1OC,-1.07%
10,Brc1ccccc1C1Nc2cccc3cccc(c23)N1,53.8% (active)
11,COc1cc(CNC2CCCC2)c(Br)cc1OCc1ccccc1,-30.4%
12,Cc1c(NC(=O)Nc2cccc([N+](=O)[O-])c2)c(=O)n(-c2ccccc2)n1C,4.3%
13,O=C1C=CC(=O)N1c1ccc(N2CCCCC2)cc1,45.2% (active)
14,CCOc1ccc(C2C(C#N)=C(N)N(N(C)C)C3=C2C(=O)CCC3)cc1 (stereo unspecified),6.79%
15,COc1ccc(C)cc1N(CC(=O)N1CCCC1)S(=O)(=O)c1ccccc1,21%
16,Cc1ccc(Nc2c3c(nc4ccccc24)CCC3)cc1,-35.6%
17,COc1ccc(/C=C/C(=O)c2cc(Br)ccc(=O)c2O)cc1,45.2% (active)
18,Cc1cc(C(=O)CSc2nc(N)cc(=O)[nH]2)c(C)n1Cc1ccco1,22.4%
19,O=C(N/N=C/c1ccco1)c1ccc(C(=O)N/N=C/c2ccco2)o1,-3.79%

row,SMILES,inhibition
1,COc1ccc(NC(=S)N2CCC(NC(=O)c3cccc(F)c3)CC2)cc1,5.28%
2,Cc1ccc(C(=O)CSc2ccccc2C(=O)O)cc1,2.55%
3,CCCCOC(=O)Nc1nnc(CC(=O)NCc2ccccc2)s1,8.31%
4,Cc1cccc(CCNS(=O)(=O)c2ccc(S(=O)(=O)NC3CCCC3)cc2)c1,-9.33%
5,Nc1c(C(=O)c2cccs2)sc2nsc(SCCN3CCCCC3)c12,-21.1%
6,CCOC(=O)c1ccccc1N1C(=O)C2Sc3[nH]c(=O)sc3C(/C=C/c3ccccc3)C2C1=O (stereo unspecified),37.9% (active)
7,CCn1c(C)c(C)c2cc(C(=O)N3CCN(c4cccc(C)c4C)CC3)ccc21,2.52%
8,CN(c1ccccc1)S(=O)(=O)c1ccc(C(=O)NCCc2ccccc2)cc1,-7.81%
9,CCCN1CCn2c3c(c4cc(Br)ccc42)CCCC31 (stereo unspecified),-17.6%
10,CN(CCc1ccccc1)c1ccc([N+](=O)[O-])cn1,-0.4%
11,CC1=NN(C(N)=S)C(=O)C1N=Nc1cc(Cl)ccc1Cl (stereo unspecified),34.2%
12,COc1ccc(/C=C2\SC(=S)N(CCC(=O)Nc3cccc(C(=O)O)c3)C2=O)cc1OC,61% (active)
13,CC(C)=N/N=C1/NC(=O)C(Cc2ccccc2)S1 (stereo unspecified),12.1%
14,COc1ccc(CNS(=O)(=O)c2ccc(NC(=O)N3CCCCC3)cc2)cc1,-6.52%
15,COc1ccc(C(=O)NC2CCN(C(=S)NCCc3ccccc3)CC2)cc1,0.36%
16,CC(=O)c1ccc(N2CCN(S(=O)(=O)c3ccc4c(c3)CC(=O)N4C)CC2)cc1,26.3%
17,COC1=C/C(=C/c2c(N)n3nc(CC(=O)N4CCOCC4)sc3nc2=O)C=CC1=O,13.6%
18,COc1cc(C2C(C(=O)c3ccco3)=C(O)C(=O)N2c2cc(C)on2)ccc1OCc1ccccc1 (stereo unspecified),43.6% (active)
